Residue numbers refer to the chain shown, from its start.

This is an account of results in paper PMC2806602 (The Journal of neuroscience : the official journal of the …, 2009).

For one experiment, the target named is T1, GluRδ2^Wt (Rattus norvegicus, UniProt Q63226).
T1 sequence (Q63226 24-1007): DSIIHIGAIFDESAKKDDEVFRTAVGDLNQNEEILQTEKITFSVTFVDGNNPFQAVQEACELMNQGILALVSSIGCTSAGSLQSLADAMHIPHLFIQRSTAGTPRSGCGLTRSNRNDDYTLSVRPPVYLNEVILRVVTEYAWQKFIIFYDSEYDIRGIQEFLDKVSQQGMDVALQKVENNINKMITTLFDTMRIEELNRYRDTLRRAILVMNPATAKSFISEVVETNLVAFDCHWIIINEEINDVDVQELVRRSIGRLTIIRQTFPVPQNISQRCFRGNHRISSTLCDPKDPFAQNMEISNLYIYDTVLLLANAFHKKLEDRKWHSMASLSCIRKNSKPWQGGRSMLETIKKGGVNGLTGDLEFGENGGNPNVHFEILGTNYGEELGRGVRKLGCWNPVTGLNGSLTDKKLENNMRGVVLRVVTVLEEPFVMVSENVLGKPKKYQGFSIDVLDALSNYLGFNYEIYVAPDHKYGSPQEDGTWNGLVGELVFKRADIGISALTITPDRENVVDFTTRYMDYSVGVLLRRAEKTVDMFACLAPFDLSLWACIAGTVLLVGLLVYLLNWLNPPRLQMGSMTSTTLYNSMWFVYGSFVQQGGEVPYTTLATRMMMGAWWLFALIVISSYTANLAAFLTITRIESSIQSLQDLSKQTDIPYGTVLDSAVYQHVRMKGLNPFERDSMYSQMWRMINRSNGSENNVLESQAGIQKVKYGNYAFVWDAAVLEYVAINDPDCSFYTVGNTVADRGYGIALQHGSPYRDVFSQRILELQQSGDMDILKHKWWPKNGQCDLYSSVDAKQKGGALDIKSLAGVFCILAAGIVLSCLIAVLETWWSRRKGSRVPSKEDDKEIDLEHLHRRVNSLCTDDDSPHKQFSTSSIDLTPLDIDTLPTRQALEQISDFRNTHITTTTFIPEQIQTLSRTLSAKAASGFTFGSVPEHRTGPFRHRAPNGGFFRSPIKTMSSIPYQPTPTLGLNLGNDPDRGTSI
The experiment can be described thus: Two-electrode voltage-clamp recordings in Xenopus oocytes expressing GluRδ2^Wt. It counts as cell-based. As to conditions: 0.5 mM Ba^2+ exchanged with 0.5 mM of the divalent cation. Put shortly: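 Oocytes injected with wild-type receptor cRNA the day after excision and collagenase treatment. Two-electrode voltage clamp at −40 mV and 23°C, 24–72 h post-injection. Bath: 90 mM NaCl, 3 mM KCl, 0.5 mM BaCl2, 10 mM HEPES, pH 7.6. Ba2+ was replaced by 0.5 mM Mg2+, Zn2+, Mn2+, Sr2+ or Ca2+, or Ca2+ was raised stepwise. Choline or NMDG chloride kept osmolarity and Cl− constant. Baseline was current without Ca2+.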
In general terms: Two-electrode voltage clamp is typically applied to oocytes expressing channels or transporters.

In the next experiment the target is T2, GluRδ2^Lc (Rattus norvegicus, UniProt Q63226, A654T).
T2 sequence (Q63226 24-1007 A654T): T1 sequence (Q63226 24-1007) with A631T
It is filed as cell-based. As to conditions: for spontaneously active current relative to baseline with Ba^2+: 0.5 mM Ba^2+ exchanged with 0.5 mM of the divalent cation.

With `[Zn+2]` [Zn^2+], the “effect of divalent cation on currents at GluRδ2^Wt” value (“effect … at GluRδ2^Wt” for short) on GluRδ2^Wt is listed as “no changes were observed”. The “spontaneously active current relative to baseline with Ba^2+” value on GluRδ2^Lc is on record as 1.33 ± 0.02.

Consider `[Mg+2]` [Mg^2+], for which the “spontaneously active current relative to baseline with Ba^2+” value on GluRδ2^Lc stood at 1.06 ± 0.01. For the molecule `[Mn+2]` [Mn^2+], the “effect … at GluRδ2^Wt” value on GluRδ2^Wt is listed as “no changes were observed”. Also, on GluRδ2^Lc, the “spontaneously active current relative to baseline with Ba^2+” value was determined as 2.66 ± 0.13. For the molecule `[Sr+2]` [Sr^2+], the “effect … at GluRδ2^Wt” value at GluRδ2^Wt was “no changes were observed”. Besides, at GluRδ2^Lc, the “spontaneously active current relative to baseline with Ba^2+” value was determined as 1.33 ± 0.05. As for `[Na+]` [Na^+], the “modulation of GluRδ2^Lc currents by extracellular Na^+” value at GluRδ2^Lc (current-voltage relationship at 0, 30, 60, 90 mM Na^+, -60 to +30 mV) is listed as “does not modulate GluRδ2”.
